Active and inactive are the calls of the source.
Assays:
DLD1 KD [1] = assay: Inhibition of human MSK phosphorylation in DLD1 KD cells carrying inactive MET kinase at 2.5 uM; format: cell-based
Method in brief: (§1)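 Parental or MET-KD DLD1 cells held 16 h with or without 2.5 μM inhibitor, then lysed. Phosphorylation read on a human phospho-MAPK antibody array following the kit instructions. Dot signals quantified by densitometry and normalized to untreated WT DLD1 cells (set to 1). Significance by two-tailed Student's t test against WT untreated cells.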

DLD-1 [2] = assay: Reduction of proliferation in human DLD1 cells at 2.5 uM by ATP-based assay; format: functional, cell-based
Method in brief: (§2)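 Parental DLD1 and two independent MET-KD clones seeded at equal density in 96-well plates and given 2.5 μM inhibitor. Cell number measured as ATP-based luminescence (RLU). Mean of triplicates ± SD.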

DLD-1 [3] = assay: Reduction of proliferation in human DLD1 KD1 cell carrying inactive MET kinase at 2.5 uM by ATP-based assay; format: functional; method in brief: as §2
DLD-1 [4] = assay: Reduction of proliferation in human DLD1 KD2 cell carrying inactive MET kinase at 2.5 uM by ATP-based assay; format: functional; method in brief: as §2
[5] = molecular target: T1, c-Jun N-terminal kinase, JNK (Homo sapiens) (UniProt P45983+P53779+P45984); assay: Inhibition of human JNK phosphorylation in DLD1 cells at 2.5 uM; format: cell-based; conditions: DLD-1; method in brief: as §1
[6] = molecular target: T1, c-Jun N-terminal kinase, JNK (Homo sapiens); assay: Inhibition of human JNK phosphorylation in DLD1 KD cells carrying kinase inactive MET at 2.5 uM; format: cell-based; method in brief: as §1
DLD-1 [7] = assay: Inhibition of human MSK phosphorylation in DLD1 cells at 2.5 uM; format: cell-based; method in brief: as §1
[8] = molecular target: Mitogen-activated protein kinase 14 (Homo sapiens) (UniProt Q16539); assay: Inhibition of human p38-alpha phosphorylation in DLD1 cells at 2.5 uM; format: cell-based; conditions: DLD-1; method in brief: as §1
Sequence of Mitogen-activated protein kinase 14 (Homo sapiens) (Q16539 whole entry): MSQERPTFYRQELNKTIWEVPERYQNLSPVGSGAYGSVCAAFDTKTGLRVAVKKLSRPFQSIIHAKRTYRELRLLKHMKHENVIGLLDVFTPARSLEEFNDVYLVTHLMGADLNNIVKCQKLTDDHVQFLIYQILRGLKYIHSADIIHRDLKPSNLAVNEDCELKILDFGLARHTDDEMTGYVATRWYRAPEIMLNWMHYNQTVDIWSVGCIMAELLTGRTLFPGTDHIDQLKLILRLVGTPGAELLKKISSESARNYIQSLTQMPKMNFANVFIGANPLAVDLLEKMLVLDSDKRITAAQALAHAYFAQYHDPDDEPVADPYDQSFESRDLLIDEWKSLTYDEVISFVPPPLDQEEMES

[9] = molecular target: Mitogen-activated protein kinase 14 (Homo sapiens) (UniProt Q16539); assay: Inhibition of human p38-alpha phosphorylation in DLD1 KD cells carrying inactive MET kinase at 2.5 uM; format: cell-based; method in brief: as §1
DLD-1 [10] = assay: Inhibition of human p70s6K phosphorylation in DLD1 cells at 2.5 uM; format: cell-based; method in brief: as §1
DLD1 KD [11] = assay: Inhibition of human p70s6K phosphorylation in DLD1 KD cells carrying inactive MET kinase at 2.5 uM; format: cell-based; method in brief: as §1

Measured: Activity

Cc1[nH]c(/C=C2\C(=O)Nc3ccc(S(=O)(=O)N(C)c4cccc(Cl)c4)cc32)c(C)c1C(=O)N1CCN(C)CC1
active: all assays above

Reference: ChEMBL document CHEMBL1145523, “Genetic targeting of the kinase activity of the Met receptor in cancer cells” (Proc Natl Acad Sci U S A, 2007)
